# Compounds with a hit are over-represented: about 2.1% of the library has one in this group of screens.
# aSyn 5UTR inh – MLPCN primary screen, SNCA 5' untranslated region | alpha-synuclein 5'UTR reporter, inhibitor activity | inhibition, % (tested at 7.5 µM) | actives 0.82% (n = 300,000) | AID 1813, 2009; in the data active = inhibition above about 60%; inconclusive = no clear call, values can overlap the other calls;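 also: H4 neuroglioblastoma cells stably carrying SNCA 5'UTR luciferase fusion; 0% = DMSO wells and 100% = positive control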
# Shn3 3UTR inh – reduction of Shn3 3'UTR firefly luciferase signal, primary screen, Schnurri-3 inhibitor project, cell-based, Clone20 osteoblasts, set 2; Clone20 osteoblast Shn3 3'UTR firefly luciferase, 24 h; inhibition, % at 12.5 µM; actives 0.52% (n = 360,000); AID 588674, 2011;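 active = mean inhibition of at least 75% with every replicate also reaching 75%; inconclusive = mean inhibition at least 75% but some replicate below; inactive = mean inhibition below 75%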;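 also: 0% = median of neutral control wells and 100% = pilot-screen positive control compound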
# FN deposition inh – inhibitors of fibronectin matrix deposition, primary screen, AH1F cells, Alexa488-fibronectin fluorescence, plate reader; AH1F fibroblasts, overnight; inhibition, % at 12.6 µM; actives 0.086% (n = 350,000); AID 743247, 2014;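 active = mean inhibition across replicates of 30% or more, regardless of how many single replicates reach that level; inconclusive = mean under 30% yet at least half of replicates reach 30%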;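 also: positive control wells lacked labelled fibronectin entirely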
#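 material = AH1F fibroblast monolayer depositing Alexa488-labelled fibronectin into matrix | amount = 10000 AH1F cells/well | buffer or medium = DMEM plus 2% serum, read in PBS | incubation = 1 h cell adhesion before compound, then overnight fibronectin incubation | detection = fluorescence at 485 nm excitation, 525 nm emission | evaluation = percent inhibition as loss of matrix-bound fibronectin fluorescence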
# PAX8 reporter – inhibitors of PAX8-driven TPO luciferase reporter, primary screen, RMG-I cells, single concentration; SteadyGlo, 24 h; actives 1.2% (n = 360,000); inhibition, % at 12.6 µM;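 active = mean replicate inhibition at least 60% with every replicate also reaching 60%; inconclusive = only one of the two criteria is met; inactive = mean below 60% and not all replicates reaching 60%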;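 also: luciferase light reporting Pax8 driven TPO promoter activity; plate controls were median of neutral control wells for no effect and mitoxantrone controls for full effect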
# EWS-Fli block – EWS/Fli-driven NR0B1 reporter inhibitors, primary screen, A673 cells, NR0B1 luciferase, luminescence, MLPCN library. viability-normalised. inhibition, % at 12.6 µM. actives 0.67% (n = 350,000);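 active = mean inhibition of at least 50% after viability correction, with every replicate also passing that limit; inconclusive = mean reaches 50% but only one of two replicates passes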;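 also: firefly luciferase signal divided by Alamar Blue viability fluorescence both relative to DMSO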
# LMP1 NFkB inh – EBV LMP1-driven NF-kappaB luciferase reporter inhibitors, primary screen, cell-based, luminescence, single point. LMP1-induced NF-kappaB luciferase reporter cells. inhibition, % at 12.5 µM. actives 0.69% (n = 350,000). AID 504558, 2011; in the data active = inhibition above about 41%; inconclusive = no clear call, values can overlap the other calls;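 also: 0% = neutral control wells and 100% = reference inhibitor control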
# Numbers without * were called inactive; u = inconclusive; x = no result given.
SMILES,aSyn 5UTR inh,Shn3 3UTR inh,FN deposition inh,PAX8 reporter,EWS-Fli block,LMP1 NFkB inh
Cc1ccc(C2=NNC(=Nc3ccc(F)cc3)SC2)cc1,x,-37.9,3.2,12.2,-53.0,-23.8
CCC(=O)N1CCCCN2[C@@H](CO)[C@H](c3ccc(C#Cc4ccccc4F)cc3)[C@@H]2C1,x,x,x,1.5,2.8,x
COc1ccc(N2C(=O)C3C4c5ccccc5C(C=Nc5ccc(C)cc5C)(c5ccccc54)C3C2=O)cc1 (stereo unspecified),15.8,23.9,x,65.0*,x,11.5
CC(C)NC(=O)Nc1ccc2c(c1)C(=O)N([C@@H](C)CO)C[C@H](C)[C@H](CN(C)Cc1ccccc1)O2,x,x,x,2.2,-4.1,x
CC[n+]1c(/C=C/c2c[nH]c3ccccc23)ccc2cc(C)ccc21,x,x,-117.9,75.8*,30.6,4.7
O=[N+]([O-])c1ccc(N2CCN(Cc3cccc([N+](=O)[O-])c3)CC2)cc1,12.1,15.9,-6.8,26.4,-1.3,53.5*
CC(=O)Nc1ccc(NC(=O)C(=O)c2cn(CC(=O)N3CCCC3)c3ccccc23)cc1,-15.9,-20.0,7.8,-0.7,-15.8,4.7
COc1cc2c(cc1NC(=O)C(Cl)Cl)-c1ccc(NC(=O)C(Cl)Cl)cc1C2,x,6.7,6.9,79.3*,22.7,8.2
COc1ccc(S(=O)(=O)N(C)C[C@H]2Oc3c(NS(=O)(=O)c4ccc(Cl)cc4)cccc3C(=O)N([C@H](C)CO)C[C@H]2C)cc1,x,x,-8.6,-12.1,-1.2,x
COC(=O)c1c(CC[C@@H](CO)NC(=O)N[C@H](Cc2ccccc2)Cn2cc(-c3ccccn3)nn2)oc(C(C)=O)c1C(=O)OC,x,x,x,2.3,-2.1,x
CCCNC(=O)C[C@@H]1CC[C@@H]2[C@H](COc3ccc(NS(=O)(=O)c4ccccc4C)cc3C(=O)N2C)O1,x,x,7.9,-0.3,9.0,x
Cc1ccc(C(C)C)c(OCC(=O)Nc2ccc3c(c2)nc(CCN2CCCCC2)n3C)c1,110.3*,1.6,6.9,83.1*,u,-8.3
O=C([C@H]1[C@H](CO)[C@H]2Cn3c(cccc3=O)[C@H]2N1Cc1ccccc1Cl)N1CCOCC1,x,x,x,-1.5,-6.6,x
COc1ccccc1NC(=S)N(Cc1ccco1)Cc1cc2cccc(C)c2[nH]c1=O,-15.2,29.5,x,10.1,x,2.2
COc1ccc(S(=O)(=O)Nc2ccc3c(c2)C(=O)N([C@H](C)CO)C[C@H](C)[C@@H](CN(C)C(=O)CCC(F)(F)F)OCCCC[C@@H](C)O3)cc1,x,x,x,-6.4,-3.2,x
C[C@H](CO)N1C[C@H](C)[C@@H](CN(C)S(=O)(=O)c2cn(C)cn2)Oc2ccc(NS(=O)(=O)c3ccc(F)cc3)cc2C1=O,x,x,x,11.1,-9.8,x
Oc1ccc(CNc2ccc(F)cc2)c2cccnc12,75.6*,-5.7,x,x,x,-9.3
COCCCNc1nnc(Cc2ccc(Cl)cc2)c(=O)[nH]1,66.5*,-10.2,12.8,16.3,58.4*,14.6
Cn1nc(C(=O)Nc2nc(-c3ccccn3)cs2)c2ccccc2c1=O,x,51.2,x,-5.2,13.3,24.0
CC1(C)CC(N2CCN(c3ccccc3)CC2)=CC(=[N+]2CCCC2)C1,-3.0,86.4*,14.8,x,x,6.7
COc1cccc2c1C(=O)c1c(O)c3c(c(O)c1C2=O)C[C@](O)(C(C)=O)C[C@H]3O[C@@H]1C[C@@H](N)[C@@H](O)[C@@H](C)O1,111.2*,94.1*,5.9,112.2*,44.8,91.4*
CCOC(=O)CS(=O)(=O)c1ccccc1,-9.1,-8.7,-5.9,3.1,x,1.9
CO[C@H]1CN(C)C(=O)c2cc(NC(=O)C3CCC3)ccc2OC[C@H](C)N(C(=O)NC(C)C)C[C@@H]1C,x,x,14.9,0.1,-3.7,x
